Experimental data taken from the array DNA melting data of Ke et al. (doi:10.1101/2024.01.08.574731).

Key:
[1] = folding enthalpy; higher = less favourable; fluorescence melt of hairpins on a sequencing array, two-state fit; conditions: sodium 0.088 M
Procedure, shortened: (§1)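 Folding enthalpy and melting temperature come from bootstrapped two-state fits to Cy3 fluorescence of library hairpins carrying annealed Cy3 and quencher oligos on a sequenced MiSeq flow cell. Imaging was done in 50 mM Na-HEPES pH 8.0, 25 mM NaCl, stepping by 2.5 °C up to 60 °C, and signals were normalised to pre-quench Cy3 and to control constructs. Results of four replicates were combined by inverse variance, and fitted temperatures were raised by 9.35 °C to match UV melts.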

[2] = melting temperature; fluorescence melt of hairpins on a sequencing array, two-state fit, raised by 9.35 °C to match UV melts; conditions: sodium 0.088 M
Procedure, shortened: as §1

Sequence | folding enthalpy [1] | Tm [2]
GATCAATCAATTGATC ((((((....)))))) | -36 kcal/mol | 45 °C
GATCAATCCGTTGATC ((((((....)))))) | -32.5 kcal/mol | 47 °C
GATCAATCTTTTGATC ((((((....)))))) | -34.1 kcal/mol | 46.5 °C
GATCAATGATTTGATC ((((((....)))))) | -32.7 kcal/mol | 44.8 °C
GATCAATGCGTTGATC ((((((....)))))) | -45.6 kcal/mol | 50.9 °C
GATCAATGCTTGATC ((((((...)))))) | -28.5 kcal/mol | 43.2 °C
GATCAATGCTTTGATC ((((((....)))))) | -39.7 kcal/mol | 47.5 °C
GATCAATGTATTGATC ((((((....)))))) | -41.1 kcal/mol | 51 °C
GATCAATTGTTTGATC ((((((....)))))) | -35.9 kcal/mol | 46.1 °C
GATCACAAGGTGATC ((((((...)))))) | -38.4 kcal/mol | 58.4 °C
GATCACACAGGTGATC ((((((....)))))) | -44.3 kcal/mol | 54.5 °C
GATCACACATGTGATC ((((((....)))))) | -38.1 kcal/mol | 57.9 °C
GATCACACCTGTGATC ((((((....)))))) | -47.3 kcal/mol | 57.2 °C
GATCACACGAAAGTGATC (((..(((....)))))) | -34.3 kcal/mol | 48.8 °C
GATCACAGCCGTGATC ((((((....)))))) | -44.6 kcal/mol | 57.8 °C
GATCACAGGAGTGATC ((((((....)))))) | -38.2 kcal/mol | 54.8 °C
GATCACAGGGTGATC ((((((...)))))) | -36.8 kcal/mol | 61.2 °C
GATCACATACGTGATC ((((((....)))))) | -41.2 kcal/mol | 57.4 °C
GATCACATCGGTGATC ((((((....)))))) | -39.6 kcal/mol | 57 °C
GATCACATCGTGATC ((((((...)))))) | -41 kcal/mol | 58.3 °C
GATCACCAAAGTGATC ((((((....)))))) | -50.8 kcal/mol | 55.2 °C
GATCACCAATGTGATC ((((((....)))))) | -35.3 kcal/mol | 54.1 °C
GATCACCACGGTGATC ((((((....)))))) | -41.4 kcal/mol | 62.9 °C
GATCACCAGAGTGATC ((((((....)))))) | -40 kcal/mol | 57.2 °C

Sequence | folding enthalpy [1] | Tm [2]
GATCACCAGGTGATC ((((((...)))))) | -26.5 kcal/mol | 54.8 °C
GATCACCAGTGTGATC ((((((....)))))) | -47.5 kcal/mol | 53.3 °C
GATCACCATGGTGATC ((((((....)))))) | -43.6 kcal/mol | 63.8 °C
GATCACCCCGGTGATC ((((((....)))))) | -36.8 kcal/mol | 59.8 °C
GATCACCCGGTGATC ((((((...)))))) | -44.2 kcal/mol | 56.3 °C
GATCACCCGTGTGATC ((((((....)))))) | -47.7 kcal/mol | 55.5 °C
GATCACCGAAGTGATC ((((((....)))))) | -38.1 kcal/mol | 55.8 °C
GATCACCGCCGTGATC ((((((....)))))) | -48.4 kcal/mol | 54.4 °C
GATCACCGGTGTGATC ((((((....)))))) | -38 kcal/mol | 54.8 °C
GATCACCGTGGTGATC ((((((....)))))) | -29.5 kcal/mol | 66.3 °C
GATCACCGTGTGATC ((((((...)))))) | -42.3 kcal/mol | 58.3 °C
GATCACCTCGTGATC ((((((...)))))) | -38.2 kcal/mol | 59.3 °C
GATCACCTGCGTGATC ((((((....)))))) | -48.3 kcal/mol | 54.9 °C
GATCACCTGGGTGATC ((((((....)))))) | -47.5 kcal/mol | 62.6 °C
GATCACCTGTGTGATC ((((((....)))))) | -37.8 kcal/mol | 57 °C
GATCACCTTGGTGATC ((((((....)))))) | -37.2 kcal/mol | 67 °C
GATCACGAAAGTGGAATC ((((((....)))..))) | -10.3 kcal/mol | 32.1 °C
GATCACGAAAGTGGCATC ((((((....)))..))) | -12.3 kcal/mol | 30.3 °C
GATCACGAAAGTGGTATC ((((((....)))..))) | -13.5 kcal/mol | 34.1 °C
GATCACGAAAGTGTATC ((((((....))).))) | -20.6 kcal/mol | 44 °C
GATCACGAAAGTGTCATC ((((((....)))..))) | -13.8 kcal/mol | 31.5 °C
GATCACGACGTGATC ((((((...)))))) | -30.6 kcal/mol | 64.6 °C
GATCACGATGTGATC ((((((...)))))) | -30.8 kcal/mol | 58.5 °C
GATCACGCGTGTGATC ((((((....)))))) | -38.7 kcal/mol | 56.5 °C

Sequence | folding enthalpy [1] | Tm [2]
GATCACGCTTGTGATC ((((((....)))))) | -38 kcal/mol | 57.7 °C
GATCACGGACGTGATC ((((((....)))))) | -37.7 kcal/mol | 67.2 °C
GATCACGGAGGTGATC ((((((....)))))) | -37.9 kcal/mol | 64.3 °C
GATCACGGCGTGATC ((((((...)))))) | -38 kcal/mol | 61.3 °C
GATCACGGCTGTGATC ((((((....)))))) | -44.5 kcal/mol | 62.3 °C
GATCACGGGCGTGATC ((((((....)))))) | -40.4 kcal/mol | 57.8 °C
GATCACGGGGGTGATC ((((((....)))))) | -36.7 kcal/mol | 56.8 °C
GATCACGTCTGTGATC ((((((....)))))) | -37.7 kcal/mol | 59.5 °C
GATCACGTTCGTGATC ((((((....)))))) | -39.4 kcal/mol | 62.6 °C
GATCACTACAGTGATC ((((((....)))))) | -40.5 kcal/mol | 60.6 °C
GATCACTACCGTGATC ((((((....)))))) | -41.2 kcal/mol | 55.3 °C
GATCACTAGTGTGATC ((((((....)))))) | -37.6 kcal/mol | 55.1 °C
GATCACTATGTGATC ((((((...)))))) | -38.8 kcal/mol | 61.1 °C
GATCACTCCGTGATC ((((((...)))))) | -44 kcal/mol | 59.2 °C
GATCACTCGTGTGATC ((((((....)))))) | -37.1 kcal/mol | 57.1 °C
GATCACTGAGTGATC ((((((...)))))) | -40.1 kcal/mol | 55.2 °C
GATCACTGCGGTGATC ((((((....)))))) | -38 kcal/mol | 61.9 °C
GATCACTGTGGTGATC ((((((....)))))) | -45.6 kcal/mol | 59.4 °C
GATCACTTGGTGATC ((((((...)))))) | -37.5 kcal/mol | 59.1 °C
GATCACTTTCGTGATC ((((((....)))))) | -36.8 kcal/mol | 56.4 °C
GATCAGAAACCTGATC ((((((....)))))) | -36.9 kcal/mol | 44.1 °C
GATCAGAAATGATC (((((....))))) | -22.5 kcal/mol | 41.1 °C
GATCAGAACCCTGATC ((((((....)))))) | -39.8 kcal/mol | 47 °C
GATCAGAACTCTGATC ((((((....)))))) | -37.6 kcal/mol | 48.4 °C

Sequence | folding enthalpy [1] | Tm [2]
GATCAGAATCTGATC ((((((...)))))) | -31.4 kcal/mol | 45.4 °C
GATCAGAATGCTGATC ((((((....)))))) | -28.1 kcal/mol | 47 °C
GATCAGACCGCTGATC ((((((....)))))) | -28.5 kcal/mol | 47.8 °C
GATCAGACGGCTGATC ((((((....)))))) | -52.4 kcal/mol | 51.7 °C
GATCAGAGACTGATC ((((((...)))))) | -31.4 kcal/mol | 48 °C
GATCAGAGATCTGATC ((((((....)))))) | -24.3 kcal/mol | 50.1 °C
GATCAGAGGACTGATC ((((((....)))))) | -32.8 kcal/mol | 46.9 °C
GATCAGAGGTCTGATC ((((((....)))))) | -30.6 kcal/mol | 49.5 °C
GATCAGAGTACTGATC ((((((....)))))) | -37.4 kcal/mol | 49 °C
GATCAGAGTCCTGATC ((((((....)))))) | -38.2 kcal/mol | 47.6 °C
GATCAGATGCTGATC ((((((...)))))) | -30.6 kcal/mol | 49.4 °C
GATCAGCAACTGATC ((((((...)))))) | -33.8 kcal/mol | 45.6 °C
GATCAGCAATCTGATC ((((((....)))))) | -32.5 kcal/mol | 47.2 °C
GATCAGCACCCTGATC ((((((....)))))) | -33.1 kcal/mol | 48.7 °C
GATCAGCAGACTGATC ((((((....)))))) | -42.5 kcal/mol | 50.3 °C
GATCAGCATGCTGATC ((((((....)))))) | -47.5 kcal/mol | 60.8 °C
GATCAGCATTCTGATC ((((((....)))))) | -39 kcal/mol | 48.8 °C
GATCAGCCCGCTGATC ((((((....)))))) | -47.1 kcal/mol | 58.3 °C
GATCAGCCTACTGATC ((((((....)))))) | -35.2 kcal/mol | 49.9 °C
GATCAGCCTCCTGATC ((((((....)))))) | -34.4 kcal/mol | 49.1 °C
GATCAGCGAGCTGATC ((((((....)))))) | -44.7 kcal/mol | 61.4 °C
GATCAGCGGTCTGATC ((((((....)))))) | -32.1 kcal/mol | 49.9 °C
GATCAGCGTCCTGATC ((((((....)))))) | -32.4 kcal/mol | 49 °C
GATCAGGAAGCTGATC ((((((....)))))) | -34.2 kcal/mol | 53.9 °C
